Assay outcomes deposited in PubChem by Broad Institute.
Not all results are given here.
PGC1a acetyl up = compounds raising PGC1a acetylation signal, primary screen, PGC1a modulator project, cell-based, U2OS, AlphaScreen, signal-increasing mode. AID 651723, 2012. overnight. hit rate 0.21% among 350,000. activation, % at 15.6 µM;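 active means every replicate reaching activation of at least 50%, whatever the mean replicate activation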;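 further: hits raise the AlphaScreen acetylation signal above neutral controls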
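Test system: U2OS cells expressing flag-PGC1a plus GCN5; Amount: 7000 U2OS cells per well; Compound: single test concentration per compound; Incubation: compound overnight at 37 °C, each detection step 1 h RT; Signal: AlphaScreen lysate read.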
Of the large screens only hits and unclear results are named; the others gave an inactive call.

Cc1cc(C)c(C#N)c(SCC(=O)Nc2nnc(-c3ccccc3)s2)n1	none
O=C(Nc1cccn2ncnc12)C(Cl)Cl	none
O=C(/C=C/c1cccs1)c1ccc(NC(=O)c2cccc(Br)c2)cc1	none
CC(NC1c2ccccc2-c2ccccc21)c1ccccc1 (configuration not stated)	none
CN(C)S(=O)(=O)N1CCC(Cc2ccccc2)CC1	PGC1a acetyl up 61.5
C[C@@H]1CN([C@@H](C)CO)C(=O)c2cc(-c3cccc(C#N)c3)cnc2O[C@H]1CN(C)C(=O)c1ccccn1	none
Cc1ccc(CC2(C)C(=O)Nc3c(Cl)ccc(Cl)c32)cc1 (configuration not stated)	PGC1a acetyl up 158.9
O=C1c2ccccc2C(=O)c2c1oc(C(F)(F)F)c2C(=O)c1ccccc1	none
C[C@@H]1CN([C@H](C)CO)C(=O)c2cc(NC(=O)CCCCCC(=O)Nc3ccccc3N)ccc2O[C@H]1CN(C)S(=O)(=O)c1ccc(Cl)cc1	none
Cc1[nH]c2ccccc2c1C(=O)/C=C/c1ccccc1	none
O=S1(=O)CCC(N=Cc2ccc(-c3ccc(Cl)cc3)o2)C1 (configuration not stated)	none
COc1ccc(C(=O)Nc2ccc(S(=O)(=O)Nc3cc(C)nc(C)n3)cc2)cc1	none
COc1ccccc1/C=C/c1nc2ccc(OC(C)=O)cc2c(=O)o1	none
C[C@@H]1CN([C@@H](C)CO)S(=O)(=O)c2ccc(-c3ccc(C#N)cc3)cc2O[C@H]1CN(C)C(=O)CN(C)C	none
COCCNC(=O)c1ccc(C)cc1C	none
CCN(CC)S(=O)(=O)c1ccc(C(=O)N(c2ccccc2)C2C=CS(=O)(=O)C2)cc1 (configuration not stated)	none
C=CCSc1nc2ccccc2n1C(=O)/C=C/c1cc(OC)c(OC)c(OC)c1	PGC1a acetyl up 527
COc1ccc(C(=O)NC(=S)N(C)Cc2ccccc2)cc1Br	none
O=C(Nc1cccc(F)c1)N1CC(=O)N2[C@@H](CO)[C@@H](c3ccc(C#Cc4cccnc4)cc3)[C@@H]2C1	none
N#C[C@H]1[C@H](c2ccc(C#CC3CCCC3)cc2)[C@H](CO)N1C(=O)Cc1ccccn1	none
COc1ccc(S(=O)(=O)Nc2ccc3c(c2)C(=O)N([C@H](C)CO)C[C@@H](C)[C@H](CN(C)C(=O)Nc2ccc(C(F)(F)F)cc2)OCCCC[C@@H](C)O3)cc1	none
Cc1cccc(S(=O)(=O)N(C)C[C@@H]2OCc3cn(nn3)CCCC(=O)N([C@H](C)CO)C[C@H]2C)c1	none
Cc1noc(C)c1S(=O)(=O)Nc1ccc2c(c1)C(=O)N([C@H](C)CO)C[C@H](C)[C@H](CN(C)C(=O)c1ccncc1)OCCCC[C@@H](C)O2	none
CCOC(=O)C(=Cc1ccc(OCc2ccc([N+](=O)[O-])cc2)c(OC)c1)C(=O)OCC	none
O=C(Nc1nc2ccsc2c(=O)s1)C1CCC1	none
C[C@H]1CN([C@@H](C)CO)C(=O)c2cccc(NC(=O)c3nc4ccccc4s3)c2O[C@H]1CN(C)Cc1ccc(C(=O)Nc2ccccc2N)cc1	PGC1a acetyl up 104
Cc1cc(C)cc(OC(=O)CS(=O)c2ccc(C(F)(F)F)cc2[N+](=O)[O-])c1 (configuration not stated)	PGC1a acetyl up 63.9
CC(C)(C)c1ccc(NC(=O)N2CCCN(c3ccc([N+](=O)[O-])cn3)CC2)cc1	PGC1a acetyl up 186
CCOc1ccc(C(=O)N/N=C(\c2ccccc2)c2ccccn2)cc1	none
COc1ccc(S(=O)(=O)N[C@H]2CC[C@@H](CCNC(=O)c3ccccc3F)O[C@@H]2CO)cc1	none
Cc1ccc(S(=O)(=O)N(C)C[C@H]2Oc3ccc(NC(=O)CCC(F)(F)F)cc3C(=O)N([C@H](C)CO)C[C@@H]2C)cc1	none
COC(=O)C1CCN(Cc2nnc(-c3ccccc3)o2)CC1	none
Cc1cc(=O)[nH]c(NN=Cc2cc(Br)ccc2O)n1	none
O=C(COc1ccc([N+](=O)[O-])cc1)Nc1ccc(C(=O)NCc2cccnc2)cc1	PGC1a acetyl up 191.9
COc1cc(Cl)c(S(=O)(=O)N2CC(C)OC(C)C2)cc1Cl (configuration not stated)	PGC1a acetyl up 88.6
CCCCSCCCNC(=O)c1cn(C)c2ccc(S(=O)(=O)N3CCCC3)cc2c1=O	none
CCN(C(=O)COC(=O)/C=C/c1cccc(Cl)c1)c1c(N)n(Cc2ccccc2)c(=O)[nH]c1=O	none
CCCCN(CCCC)CCNC(=O)c1ccc2nc(-c3ccccc3NC(C)=O)c(=O)[nH]c2c1	none
Cc1ccc(C(=O)Cn2c(C(=O)OCCO)cc3ccccc32)cc1	PGC1a acetyl up 65.3
CCCS(=O)(=O)N1CCCC(C(=O)NCCCOC(C)C)C1 (configuration not stated)	none
CCCCCCNC(=O)c1ncn[nH]1	none
CS(=O)(=O)Nc1ccc2c(c1)[C@@H]1C[C@H](CC(=O)N3CCc4ccccc4C3)O[C@@H](CO)[C@@H]1O2	none
Cc1ccc(O)c(/C=N/NC(=O)CN2CCCC2)c1	none
Cc1c(Cl)c([N+](=O)[O-])nn1CC(=O)NCc1cccnc1	none
CC1(Cc2ccc(Cl)cc2)C(=O)Nc2ccc(-c3cccnc3)cc21 (configuration not stated)	none
CC(=O)N1/C(=C/c2ccc(N(C)C)cc2)C(=O)c2ccccc21	PGC1a acetyl up 75
O=C(Nc1ccccc1)c1nnsc1S(=O)c1ccc(Cl)cc1 (configuration not stated)	PGC1a acetyl up 125
O=C(CCl)N=c1sccn1Cc1ccc(Cl)cc1Cl	none
O=C(Cc1ccncc1)NCC[C@H]1CC[C@@H](NC(=O)C2CC2)[C@H](CO)O1	none
Cc1cccc(C)c1OC1(c2ccccc2)OC(=O)c2ccccc21 (configuration not stated)	PGC1a acetyl up 72.1
Cc1noc(C)c1NC(=O)N(C)C[C@@H]1Oc2c(NS(=O)(=O)c3cn(C)cn3)cccc2C(=O)N([C@@H](C)CO)C[C@@H]1C	none
CCOc1ccc2nc(NCCCNC(=O)c3cc(OC)c(OC)c(OC)c3)c(C#N)cc2c1	none
CCOc1ccc(N(CC(=O)Nc2ccccc2OC)S(=O)(=O)c2ccccc2)cc1	none
Cc1cc(C)nc(NS(=O)(=O)c2ccc(NC(=O)Nc3ccccc3)cc2)n1	none
NC(Cc1ccccc1)c1csc(NC(=O)Nc2ccccc2Oc2ccccc2)n1 (configuration not stated)	PGC1a acetyl up 71
CO[C@H]1CN(C)C(=O)c2cc(NC(=O)NC(C)C)ccc2OC[C@H](C)N(Cc2ccc(-c3ccccn3)cc2)C[C@@H]1C	none
Cc1cc(C)cc(N(CC(=O)NC2CC3CCC2C3)S(C)(=O)=O)c1 (configuration not stated)	PGC1a acetyl up 83
Cc1cccc2cc(CN(Cc3nnnn3Cc3ccco3)C3CCCC3)c3nnnn3c12	PGC1a acetyl up 55
N#Cc1ccccc1S(=O)(=O)N1CCN(Cc2cc3c(cc2Br)OCCO3)CC1	PGC1a acetyl up 105.2
CC1(C)CC(=O)C(N=Nc2cc(Cl)c(Cl)c(Cl)c2)=C(O)C1	none
CCC(=O)Nc1cccc(C(=O)/C=C/c2ccccc2)c1	none
O=C(c1cc(Cl)ccc1Cl)N1CCc2ccccc21	none
NCCCn1c(C(=O)c2cc(Cl)c(N)c(Cl)c2)c2ccc([N+](=O)[O-])cc2[n+]1[O-]	none
COc1ccc([N+](=O)[O-])cc1NCc1ccccc1	PGC1a acetyl up 84
O=C(CSc1ccc(Cl)cc1)N/N=C/c1ccc([N+](=O)[O-])o1	PGC1a acetyl up 92
COc1ccccc1CN=Cc1[nH]c2ccc(Br)c(Cl)c2c1O	PGC1a acetyl up 52.4
O=C1CCN(S(=O)(=O)c2ccc(Cl)cc2)N1	PGC1a acetyl up 63
C(=C\c1ccccc1)/CN1CCN(C(c2ccnc3ccccc23)c2nnnn2C2CCCCC2)CC1 (configuration not stated)	PGC1a acetyl up 65
CCOC(=O)c1nc(S(C)(=O)=O)ncc1Cl	PGC1a acetyl up 132
COc1ccccc1CN1C[C@@H]2C[C@@H](c3cccc(C)n3)N3CCC[C@@]23C1=O	none
Cc1noc(/C=C/N(C)C)c1S(=O)(=O)N(C)CC(=O)NC1CCCCC1	none
CN1C(=O)c2ccccc2C(C(=O)O)C1c1cccc([N+](=O)[O-])c1 (configuration not stated)	none
Cn1nnnc1Sc1ncnc2scc(-c3cc4ccccc4o3)c12	PGC1a acetyl up 106
C[C@@H]1CN([C@H](C)CO)C(=O)CCCn2nncc2CO[C@H]1CN(C)C(=O)Nc1cccc(F)c1	none
